Results from ChEMBL document CHEMBL2417530, “Coumarin derivatives protect against ischemic brain injury in rats” (Eur J Med Chem, 2013).
Calls of active or inactive are those of the source. The calls are words filed in the database; no cut-off is given here.

Tests used:
Rattus norvegicus [1] = test: In vivo neuroprotective activity in Sprague-Dawley rat transient middle cerebral artery occlusion model assessed as reduction of brain-water content at 6 mg/kg, iv measured 24 hrs post reperfusion; assay type: functional, organism-based; parameters: dose 6 mg/kg
In short: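 Male SD rats (7 weeks, 260-280 g) had 60 min transient right MCA occlusion with a nylon filament, then reperfusion. Saline or drug (1.5, 3.0, 6.0 mg/kg) was injected iv at reperfusion. Animals without neurological deficit were replaced. At 24 h brains were oven-dried at 110 °C for 24 h, and water content was taken as (wet−dry)/wet; n = 12.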

Rattus norvegicus [2] = test: In vivo neuroprotective activity in Sprague-Dawley rat transient middle cerebral artery occlusion model assessed as reduction of infarct size at 6 mg/kg, iv measured 24 hrs post reperfusion by TTC staining assay relative to vehicle-treated control; assay type: functional
In short: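 Male Sprague-Dawley rats, 7 weeks, 260–280 g, under 10% chloral hydrate ip. Right MCA occluded 60 min by tip-burned 4-0 nylon thread via common carotid, then reperfused. Saline or drug given iv at reperfusion, ethanol as cosolvent. Killed 24 h later; six 2 mm slices in 1% TTC in PBS, 37 °C, 30 min. Infarct area traced as % of total area; n = 12.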

## CC1=NN(c2ccccc2)C(=O)C1
Rattus norvegicus [1]
  Activity: Active
Rattus norvegicus [2]
  Activity: Active
